Experimental data: ChEMBL document CHEMBL4219124, “Alleviating CYP and hERG liabilities by structure optimization of dihydrofuran-fused tricyclic benzo[d]imidazole series - Potent, selective and orally efficacious microsomal prostaglandin E synthase-1 (mPGES-1) inhibitors: Part-2” (Bioorg Med Chem Lett, 2018)

Tested on: Cavia porcellus
Assay: Analgesic activity in Dunkin-Hartley guinea pig hyperalgesia pain model assessed as inhibition of LPS-induced hyperalgesia at 10 mg/kg, po administered 2 hrs prior to LPS challenge measured after 4.5 hrs relative to control
Assay type: functional
Method in brief: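 Guinea pigs received compound orally, once daily, at 10, 30 or 100 mg/kg, 2 h before LPS was injected into the plantar surface of the right paw. Saline-injected animals served as the comparison for thermal hyperalgesia. Plasma and brain drug levels taken 7 h after dosing, mean of n = 6–9 per group, from a single experiment.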

O=C(O)Cc1ccccc1Nc1c(Cl)cccc1Cl [DICLOFENAC]
inhibition in vivo at 10 mg/kg: 85%
